Results published in ChEMBL document CHEMBL5579886, “Selective Degradation of MLK3 by a Novel CEP1347-VHL-02 PROTAC Compound Limits the Oncogenic Potential of TNBC” (J Med Chem, 2024).
Calls of active or inactive are those of the source. No cut-off for these calls is given here.

Key:
[1] = molecular target: T1, von Hippel-Lindau disease tumor suppressor/Mitogen-activated protein kinase kinase kinase 10 (Homo sapiens) (UniProt Q02779+P40337); test: PROTAC activity at VHL/DOX-inducible MLK2 (unknown origin) overexpressed in human A-375 cells assessed as protein degradation at 0.1 to 5 uM incubated for 24 hrs by immunoblot analysis; type: cell-based; conditions: dose 0.1-5 µM
Procedure, shortened: (§1)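 A375 cells carried lentiviral DOX-inducible MLK1, MLK2 or MLK4 and were grown in RPMI-1640 with 10% FBS. Cells were seeded at 100 000/well and induced with 1 μg/mL DOX. After 24 h they were treated at 0.1–5 μM for 24 h, with DMSO as control. Levels were read by ECL immunoblot of RIPA lysates, with GAPDH or β-actin loading control.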

MCF7 [2] = test: Inhibition of cell migration in human MCF7 cells at 1 uM incubated for 24 hrs by transwell assay; type: functional, cell-based
Procedure, shortened: (§2)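 Boyden inserts, 8 μm pores: 200 000 cells in serum-free DMEM with 1 μM PROTAC or DMSO, 20% FBS DMEM below as chemoattractant, 24 h at 37 °C, 5% CO2. Migrated cells fixed, crystal violet stained and counted by image analysis; at least three repeats.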

MDA-MB-468 [3] = test: Induction of cell cycle arrest at G2/M phase in human MDA-MB-468 cells at 1 uM measured after 48 hrs by PI staining based flow cytometry; type: functional
Procedure, shortened: (§3)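 Cells seeded at 50 000/well, exposed to 1 μM PROTAC or DMSO for 48 h, trypsinized, fixed in ice-cold methanol and held at –20 °C; next day stained with PI/RNase solution and read by flow cytometry. Two independent experiments.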

MCF7 [4] = test: Effect on ERK pathway in human MCF7 cells at 1 uM measured after 24 hrs by immunoblot analysis; type: functional, cell-based
[5] = molecular target: T2, von Hippel-Lindau disease tumor suppressor/Mitogen-activated protein kinase kinase kinase 11 (Homo sapiens, UniProt Q16584+P40337); test: PROTAC activity at VHL/MLK3 in human MDA-MB-468 cells assessed as protein degradation at 1 uM measured after 24 hrs by immunoblot analysis
[6] = molecular target: T2, von Hippel-Lindau disease tumor suppressor/Mitogen-activated protein kinase kinase kinase 11; test: PROTAC activity at VHL/MLK3 in human MDA-MB-468 cells assessed as protein degradation at 1 uM measured after 24 hrs by immunoblot analysis; type: cell-based
Procedure, shortened: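 MCF-7 and MDA-MB-468 cells were treated for 24 h across 0.1–5 μM, with DMSO as control. MLK3 was immunoblotted and quantified as percent remaining versus concentration, from which DC50 and Dmax were derived.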

MDA-MB-468 [7] = test: Inhibition of cell migration in human MDA-MB-468 cells at 1 uM incubated for 24 hrs by transwell assay; type: functional, cell-based; procedure, shortened: as §2
MCF7 [8] = test: Inhibition of colony formation in human MCF7 cells harboring siMLK3 by crystal violet staining based analysis; type: functional, cell-based
Procedure, shortened: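 MCF-7 or MDA-MB-468 seeded at 10 000 cells/well, transfected next day with MAP3K11 SMARTpool siRNA or nontargeting control siRNA; crystal violet staining 7 days after transfection. Knockdown confirmed by immunoblot.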

[9] = molecular target: T2, von Hippel-Lindau disease tumor suppressor/Mitogen-activated protein kinase kinase kinase 11; test: PROTAC activity at VHL/DOX-inducible MLK3 (unknown origin) overexpressed in carfilzomib-treated human HCC1806 cells assessed as protein degradation at 0.25 to 1 uM measured after 7 hrs by immunoblot analysis; type: cell-based; conditions: dose 0.25-1 µM
Procedure, shortened: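 HCC1806 cells with DOX-inducible MLK3 were induced with 1 μg/mL DOX for 24 h. They were pretreated with 1 μM carfilzomib (proteasome inhibitor) for 1 h, then with PROTAC at 0.25–1 μM for 7 h, with DMSO as control. MLK3 was assessed by ECL immunoblot.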

MCF7 [10] = test: Growth inhibition of human MCF7 cell spheroids in low-attachment surface at 1 uM incubated for 10 days; type: functional, cell-based; conditions: time 10.0 day
Procedure, shortened: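 Cells grown 10 days in low-attachment surface plates in medium containing 1 μM PROTAC or DMSO; spheroid growth assessed.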

MCF7 [11] = test: Effect on cell cycle in human MCF7 cells at 1 uM measured after 48 hrs by PI staining based flow cytometry; type: functional; procedure, shortened: as §3
[12] = molecular target: T2, von Hippel-Lindau disease tumor suppressor/Mitogen-activated protein kinase kinase kinase 11; test: PROTAC activity at VHL/MLK3 in human MDA-MB-468 cells assessed as decrease in JNK pathway at 1 uM measured after 24 hrs by immunoblot analysis; type: cell-based
[13] = molecular target: von Hippel-Lindau disease tumor suppressor/Mitogen-activated protein kinase kinase kinase 21 (Homo sapiens) (UniProt P40337+Q5TCX8); test: PROTAC activity at VHL/DOX-inducible MLK4 (unknown origin) overexpressed in human A-375 cells assessed as protein degradation at 0.1 to 5 uM incubated for 24 hrs by immunoblot analysis; type: cell-based; conditions: dose 0.1-5 µM; procedure, shortened: as §1
[14] = molecular target: von Hippel-Lindau disease tumor suppressor/Mitogen-activated protein kinase kinase kinase 9 (Homo sapiens) (UniProt P80192+P40337); test: PROTAC activity at VHL/MLK1 in human MDA-MB-468 cells assessed as protein degradation at 1 uM incubated for 24 hrs by immunoblot analysis; type: cell-based
Procedure, shortened: (§4)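 Endogenous MLK1, MLK2 or MLK4 levels in MCF-7 and MDA-MB-468 cells. Cells were grown in high-glucose DMEM with 10% FBS, seeded at 100 000 cells/well and treated the next day for 24 h, with DMSO as control. Lysis was in RIPA with protease inhibitor, followed by 10% SDS-PAGE, nitrocellulose transfer and ECL immunoblot with GAPDH or β-actin as loading control.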

[15] = molecular target: T1, von Hippel-Lindau disease tumor suppressor/Mitogen-activated protein kinase kinase kinase 10 (Homo sapiens); test: PROTAC activity at VHL/MLK2 in human MDA-MB-468 cells assessed as protein degradation at 1 uM incubated for 24 hrs by immunoblot analysis; type: cell-based; procedure, shortened: as §4

T2 sequence (P40337 whole entry, looked up): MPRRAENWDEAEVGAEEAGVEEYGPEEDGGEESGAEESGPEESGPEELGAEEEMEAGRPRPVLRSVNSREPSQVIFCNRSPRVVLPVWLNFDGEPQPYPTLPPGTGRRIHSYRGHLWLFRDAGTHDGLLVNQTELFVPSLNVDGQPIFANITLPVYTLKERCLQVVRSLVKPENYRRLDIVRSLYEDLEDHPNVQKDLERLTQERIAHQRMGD
T2 sequence (Q16584 whole entry, looked up): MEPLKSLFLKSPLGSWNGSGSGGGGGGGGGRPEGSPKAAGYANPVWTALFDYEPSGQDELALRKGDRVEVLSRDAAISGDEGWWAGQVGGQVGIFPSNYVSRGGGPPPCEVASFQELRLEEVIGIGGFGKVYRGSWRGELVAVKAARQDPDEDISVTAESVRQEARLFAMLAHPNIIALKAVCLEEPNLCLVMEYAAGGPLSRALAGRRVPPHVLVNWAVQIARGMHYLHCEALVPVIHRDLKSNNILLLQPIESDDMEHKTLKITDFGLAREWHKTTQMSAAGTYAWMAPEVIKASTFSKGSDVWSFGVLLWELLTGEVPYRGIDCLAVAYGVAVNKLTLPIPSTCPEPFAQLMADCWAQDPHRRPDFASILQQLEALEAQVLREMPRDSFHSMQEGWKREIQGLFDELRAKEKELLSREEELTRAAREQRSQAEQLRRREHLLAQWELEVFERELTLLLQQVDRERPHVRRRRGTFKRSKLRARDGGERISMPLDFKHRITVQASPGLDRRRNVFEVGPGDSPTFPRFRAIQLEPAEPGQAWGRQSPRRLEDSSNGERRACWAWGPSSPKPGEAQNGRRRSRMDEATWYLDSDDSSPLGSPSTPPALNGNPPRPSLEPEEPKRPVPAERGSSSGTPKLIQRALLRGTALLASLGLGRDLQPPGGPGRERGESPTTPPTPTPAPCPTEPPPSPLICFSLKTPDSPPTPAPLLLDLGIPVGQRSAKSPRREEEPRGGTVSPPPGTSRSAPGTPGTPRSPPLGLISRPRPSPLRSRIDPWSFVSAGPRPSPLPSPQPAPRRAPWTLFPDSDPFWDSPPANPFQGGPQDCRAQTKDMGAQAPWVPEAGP
T1 sequence (P40337 whole entry, looked up): as the sequence (P40337 whole entry, looked up) above
T1 sequence (Q02779 whole entry, looked up): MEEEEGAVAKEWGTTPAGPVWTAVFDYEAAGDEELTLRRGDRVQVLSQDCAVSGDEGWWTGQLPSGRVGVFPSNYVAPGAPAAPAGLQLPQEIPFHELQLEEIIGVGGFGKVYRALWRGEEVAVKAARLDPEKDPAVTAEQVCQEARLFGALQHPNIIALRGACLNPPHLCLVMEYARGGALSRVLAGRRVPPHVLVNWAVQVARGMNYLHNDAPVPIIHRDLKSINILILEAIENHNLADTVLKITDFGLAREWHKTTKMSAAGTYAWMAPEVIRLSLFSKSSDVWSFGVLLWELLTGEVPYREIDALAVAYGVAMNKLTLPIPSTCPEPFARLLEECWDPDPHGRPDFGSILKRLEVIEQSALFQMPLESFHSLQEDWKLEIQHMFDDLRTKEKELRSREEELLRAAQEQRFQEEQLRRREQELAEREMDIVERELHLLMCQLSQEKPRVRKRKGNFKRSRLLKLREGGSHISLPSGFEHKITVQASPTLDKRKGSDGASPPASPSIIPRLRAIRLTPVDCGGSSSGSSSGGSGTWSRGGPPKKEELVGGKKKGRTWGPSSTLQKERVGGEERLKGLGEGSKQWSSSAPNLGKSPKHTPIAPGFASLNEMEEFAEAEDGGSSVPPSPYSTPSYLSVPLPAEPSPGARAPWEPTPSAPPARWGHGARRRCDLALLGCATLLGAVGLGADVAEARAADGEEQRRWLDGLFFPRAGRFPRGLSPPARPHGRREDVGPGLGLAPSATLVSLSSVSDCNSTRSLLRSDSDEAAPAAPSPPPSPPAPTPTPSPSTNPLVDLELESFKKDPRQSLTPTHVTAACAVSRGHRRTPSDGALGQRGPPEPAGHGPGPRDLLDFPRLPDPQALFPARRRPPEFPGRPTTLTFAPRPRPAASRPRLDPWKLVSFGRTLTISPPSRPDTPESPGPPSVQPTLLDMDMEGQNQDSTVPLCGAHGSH
Chain of von Hippel-Lindau disease tumor suppressor/Mitogen-activated protein kinase kinase kinase 21 (Homo sapiens) (P40337 whole entry, looked up): as the sequence (P40337 whole entry, looked up) above
Chain of von Hippel-Lindau disease tumor suppressor/Mitogen-activated protein kinase kinase kinase 21 (Homo sapiens) (Q5TCX8 whole entry, looked up): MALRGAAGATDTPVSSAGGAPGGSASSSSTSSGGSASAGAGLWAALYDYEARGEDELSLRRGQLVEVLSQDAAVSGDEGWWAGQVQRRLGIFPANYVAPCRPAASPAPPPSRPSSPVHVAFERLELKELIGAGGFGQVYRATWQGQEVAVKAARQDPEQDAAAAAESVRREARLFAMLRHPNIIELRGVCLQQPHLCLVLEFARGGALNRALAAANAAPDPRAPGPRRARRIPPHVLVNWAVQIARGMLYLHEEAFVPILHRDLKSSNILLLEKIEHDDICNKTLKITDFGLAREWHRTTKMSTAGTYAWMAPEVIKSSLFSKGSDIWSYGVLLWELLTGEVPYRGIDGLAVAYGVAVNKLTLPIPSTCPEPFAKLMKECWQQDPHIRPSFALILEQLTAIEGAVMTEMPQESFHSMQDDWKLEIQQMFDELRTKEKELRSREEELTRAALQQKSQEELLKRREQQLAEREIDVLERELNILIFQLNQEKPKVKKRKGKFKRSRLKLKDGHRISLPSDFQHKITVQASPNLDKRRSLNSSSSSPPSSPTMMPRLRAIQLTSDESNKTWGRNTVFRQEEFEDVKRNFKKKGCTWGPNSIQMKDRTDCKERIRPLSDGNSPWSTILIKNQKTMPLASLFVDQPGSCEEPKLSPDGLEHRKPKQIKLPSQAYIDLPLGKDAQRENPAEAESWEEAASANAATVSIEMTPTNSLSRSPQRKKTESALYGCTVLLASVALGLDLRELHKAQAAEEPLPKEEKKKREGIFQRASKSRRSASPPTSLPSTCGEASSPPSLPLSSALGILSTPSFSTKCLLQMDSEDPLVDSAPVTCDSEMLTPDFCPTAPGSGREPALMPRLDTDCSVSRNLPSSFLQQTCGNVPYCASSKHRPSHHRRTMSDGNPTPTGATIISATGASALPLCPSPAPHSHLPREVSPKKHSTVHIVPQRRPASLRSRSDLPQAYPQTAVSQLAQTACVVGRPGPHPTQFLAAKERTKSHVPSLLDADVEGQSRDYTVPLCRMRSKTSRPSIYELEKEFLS
Chain of von Hippel-Lindau disease tumor suppressor/Mitogen-activated protein kinase kinase kinase 9 (Homo sapiens) (P40337 whole entry, looked up): as the sequence (P40337 whole entry, looked up) above
Chain of von Hippel-Lindau disease tumor suppressor/Mitogen-activated protein kinase kinase kinase 9 (Homo sapiens) (P80192 whole entry, looked up): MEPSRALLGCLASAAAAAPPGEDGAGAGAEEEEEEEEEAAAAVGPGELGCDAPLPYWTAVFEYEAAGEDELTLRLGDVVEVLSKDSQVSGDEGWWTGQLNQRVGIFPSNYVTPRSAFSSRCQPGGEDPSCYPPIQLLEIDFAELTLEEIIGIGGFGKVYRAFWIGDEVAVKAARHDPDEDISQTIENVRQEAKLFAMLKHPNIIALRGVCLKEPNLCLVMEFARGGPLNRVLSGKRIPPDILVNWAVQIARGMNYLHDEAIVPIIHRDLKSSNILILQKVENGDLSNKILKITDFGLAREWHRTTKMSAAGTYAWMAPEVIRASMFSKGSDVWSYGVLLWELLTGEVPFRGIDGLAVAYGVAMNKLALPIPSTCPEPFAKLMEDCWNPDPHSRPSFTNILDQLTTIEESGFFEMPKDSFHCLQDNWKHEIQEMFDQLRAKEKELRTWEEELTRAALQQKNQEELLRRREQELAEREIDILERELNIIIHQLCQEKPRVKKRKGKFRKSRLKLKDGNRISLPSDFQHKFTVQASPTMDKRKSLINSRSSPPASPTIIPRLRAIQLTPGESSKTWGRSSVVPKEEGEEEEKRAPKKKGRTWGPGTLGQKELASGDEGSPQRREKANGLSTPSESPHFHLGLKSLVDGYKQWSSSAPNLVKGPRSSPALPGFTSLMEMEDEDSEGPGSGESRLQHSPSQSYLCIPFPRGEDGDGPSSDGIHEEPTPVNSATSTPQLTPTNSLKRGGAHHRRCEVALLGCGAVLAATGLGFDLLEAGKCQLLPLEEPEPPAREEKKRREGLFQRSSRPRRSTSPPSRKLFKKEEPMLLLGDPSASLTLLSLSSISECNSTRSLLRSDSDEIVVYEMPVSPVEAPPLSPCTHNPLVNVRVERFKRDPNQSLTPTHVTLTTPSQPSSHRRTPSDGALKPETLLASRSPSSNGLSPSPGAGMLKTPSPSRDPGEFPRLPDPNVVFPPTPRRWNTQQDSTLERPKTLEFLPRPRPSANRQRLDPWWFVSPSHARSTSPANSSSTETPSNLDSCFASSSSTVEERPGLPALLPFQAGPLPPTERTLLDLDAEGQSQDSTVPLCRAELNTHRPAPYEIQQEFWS

## CCSCc1ccc2c(c1)c1c3c(c4c5cc(CSCC)ccc5n5c4c1n2[C@H]1C[C@](O)(C(=O)NCCOCCOCCOCC(=O)N[C@H](C(=O)N2C[C@H](O)C[C@H]2C(=O)N[C@@H](C)c2ccc(-c4scnc4C)cc2)C(C)(C)C)[C@]5(C)O1)CNC3=O
[1]
  Activity: inactive
MCF7 [2]
  inhibition: inactive
MDA-MB-468 [3]
  Activity: Active
MCF7 [4]
  Activity: inactive
[5]
  Activity: Active
[6]
  Activity: Active
MDA-MB-468 [7]
  inhibition: Active
MCF7 [8]
  inhibition: inactive
[9]
  Activity: inactive
MCF7 [10]
  growth inhibition (GI): inactive
MCF7 [11]
  Activity: inactive
[12]
  Activity: Active
[13]
  Activity: inactive
[14]
  Activity: inactive
[15]
  Activity: inactive
